Experimental data from different studies.
Each line is one published result; the experiments were not run side by side.
TRPM8: Transient receptor potential cation channel subfamily M member 8 (TRPM8, Homo sapiens, UniProt Q7Z2W7)
LATS2: Serine/threonine-protein kinase LATS2 (LATS2, Homo sapiens, UniProt Q9NRM7)
CD36: Platelet glycoprotein 4 (CD36, Homo sapiens, UniProt P16671)
SLC6A6: Sodium- and chloride-dependent taurine transporter (SLC6A6, Homo sapiens, UniProt P31641)
AKR1B1: Aldo-keto reductase family 1 member B1 (AKR1B1, Homo sapiens, UniProt P15121)

Compound	target	read-out	action	technique	endpoint	result
CNC(=O)C(C)(C(C)C)C(C)C	TRPM8	calcium signal	agonist	–	EC50	56.5 µM
OC1(c2ccc(-c3ccnc4[nH]cc(F)c34)cc2)CCNCC1	LATS2	enzyme activity	inhibitor	radiometric	IC50	0.0057 µM
CCCCC1OC(=O)c2ccccc21 (centres unmarked)	Vimentin (VIM, Homo sapiens, UniProt P08670)	binding	–	SPR	Kd	3.42 µM
Cc1cc(-c2ccnc3[nH]cc(F)c23)cc(F)c1[C@@]1(O)[C@H](C)CN(C2CCS(=O)(=O)CC2)C[C@@H]1C	LATS2	binding	–	TR-FRET	Kd	0.0017 µM
Cc1ncsc1-c1ccc(CNC(=O)[C@@H]2C[C@@H](O)CN2C(=O)[C@@H](NC(=O)COCCOCCOCCNC(=O)C[C@@H]2N=C(c3ccc(Cl)cc3)c3c(sc(C)c3C)-n3c(C)nnc32)C(C)(C)C)cc1	CD36	binding	–	SPR	Kd	9.6 µM
NCCS(=O)(=O)O	SLC6A6	binding	–	MST	Kd	0.71 µM
O=C1NC(c2cccc([N+](=O)[O-])c2)=CCN1c1ccccc1O	TRPM8	ion current	agonist	patch clamp	EC50	0.412 µM
Cc1cc(-c2ccnc3[nH]cc(F)c23)cc(F)c1[C@@]1(O)[C@H](C)CN(C(=O)CN)C[C@@H]1C	LATS2	binding	–	TR-FRET	Kd	0.00049 µM
COc1cc(/C=N/NC(=S)N/N=C\c2ccc(Cl)c(Cl)c2)ccc1Oc1ccnc2cc(Cl)ccc12	AKR1B1	enzyme activity	inhibitor	absorbance	IC50	13.4 µM
Cc1cc(-c2ccnc3[nH]cc(F)c23)cc(F)c1[C@@]1(O)[C@H](C)CN(C2COC2)C[C@@H]1C	LATS2	enzyme activity	inhibitor	radiometric	IC50	0.009 µM
CCCCC(=O)Nc1ccc(-c2ccc3ncn(CCC)c(=O)c3c2)cn1	Phosphatidylinositol 5-phosphate 4-kinase type-2 gamma (PIP4K2C, Homo sapiens, UniProt Q8TBX8)	binding	–	competition with immobilised ligand	Kd	0.00655 µM
COc1cc(/C=N/NC(=S)N/N=C/c2ccccc2)ccc1Oc1ccnc2cc(Cl)ccc12	AKR1B1	enzyme activity	inhibitor	absorbance	IC50	17.2 µM
N=C(N)NCC(=O)O	SLC6A6	binding	–	MST	Kd	35.8 µM
COc1cc(/C=N/NC(=S)NN=Cc2ccc([N+](=O)[O-])o2)ccc1Oc1ccnc2cc(Cl)ccc12	AKR1B1	enzyme activity	inhibitor	–	Ki	4.65 µM
COc1ccc(NC(=O)[C@@H]2C[C@H](C)CC[C@H]2C(C)C)cc1	TRPM8	ion current	agonist	patch clamp	EC50	4 µM
COc1cc(/C=N/NC(=S)N/N=C/c2ccc(Br)s2)ccc1Oc1ccnc2cc(Cl)ccc12	AKR1B1	enzyme activity	inhibitor	absorbance	IC50	17.7 µM
O=C(c1ccccc1)c1ccc(OCCCn2cnc3ccccc3c2=O)cc1	CD36	binding	–	MST	Kd	10 µM
